According to ChEMBL document CHEMBL1132324, “Structure-activity relationships in 1,4-benzodioxan-related compounds. 6. Role of the dioxane unit on selectivity for alpha(1)-adrenoreceptor subtypes” (J Med Chem, 1999):

Legend:
[1] = biological target: T1, 5-hydroxytryptamine receptor 1A (Homo sapiens) (UniProt P08908)
T1 sequence (whole entry): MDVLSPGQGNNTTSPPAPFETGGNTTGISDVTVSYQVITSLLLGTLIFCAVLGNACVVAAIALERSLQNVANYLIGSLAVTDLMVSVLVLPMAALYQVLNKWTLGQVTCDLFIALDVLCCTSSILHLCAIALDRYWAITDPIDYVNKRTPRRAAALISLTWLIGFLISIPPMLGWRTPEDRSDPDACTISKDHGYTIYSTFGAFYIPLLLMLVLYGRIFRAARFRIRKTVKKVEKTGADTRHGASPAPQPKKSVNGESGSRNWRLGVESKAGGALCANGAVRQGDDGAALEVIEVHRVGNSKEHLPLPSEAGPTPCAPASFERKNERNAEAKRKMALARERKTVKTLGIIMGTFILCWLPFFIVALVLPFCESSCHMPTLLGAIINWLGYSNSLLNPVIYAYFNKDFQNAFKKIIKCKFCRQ

[2] = biological target: T1, 5-hydroxytryptamine receptor 1A (Homo sapiens); remark: listed apart in the source
[3] = biological target: D(2) dopamine receptor (Rattus norvegicus) (UniProt P61169); test: The binding affinity was evaluated on Dopamine receptor D2 expressed in rat striatum by using [3H]spiperone as radioligand; assay type: tissue-based
Chain of D(2) dopamine receptor (Rattus norvegicus) (P61169 whole entry): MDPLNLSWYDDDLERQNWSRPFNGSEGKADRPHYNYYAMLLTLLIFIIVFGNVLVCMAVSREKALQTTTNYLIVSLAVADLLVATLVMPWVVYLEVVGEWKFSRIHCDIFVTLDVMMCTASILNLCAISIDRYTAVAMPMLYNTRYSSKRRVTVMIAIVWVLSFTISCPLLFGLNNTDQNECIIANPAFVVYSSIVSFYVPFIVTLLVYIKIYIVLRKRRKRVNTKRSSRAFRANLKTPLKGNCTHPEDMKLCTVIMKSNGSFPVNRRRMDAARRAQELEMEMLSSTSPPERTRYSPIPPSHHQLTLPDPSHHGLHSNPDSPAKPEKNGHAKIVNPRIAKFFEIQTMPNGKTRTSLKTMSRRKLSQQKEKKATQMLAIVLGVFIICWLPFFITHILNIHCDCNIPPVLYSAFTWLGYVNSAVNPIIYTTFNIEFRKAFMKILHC
Method in brief: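 Rat striatum membranes in Tris-HCl with 10 μM pargyline, 0.1% ascorbic acid, 120 mM NaCl, 5 mM KCl, 2 mM CaCl2, 1 mM MgCl2. Incubated 15 min at 37 °C with 0.2–0.6 nM [3H]spiperone. Nonspecific binding with 1 μM (+)-butaclamol. Ki by Cheng-Prusoff. 2–3 experiments in triplicate.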

[4] = biological target: T1, 5-hydroxytryptamine receptor 1A (Homo sapiens); test: The binding affinity was evaluated on cloned human 5-hydroxytryptamine 1A receptor expressed in HeLa cells by using DPAT as radioligand.; assay type: cell-based
Method in brief: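 Membranes from HeLa cells stably expressing human 5-HT1A, in 50 mM Tris-HCl pH 7.4, 2.5 mM MgCl2, 10 μM pargyline. Nonspecific binding with 10 μM 5-HT. Filtration. Ki by Cheng-Prusoff. 2–3 experiments in triplicate.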

[5] = biological target: T2, Alpha-1A adrenergic receptor (Homo sapiens) (UniProt P35348); test: The binding affinity was evaluated on cloned human alpha-1A adrenergic receptor expressed in chinese hamster ovary(CHO) cells by using [3H]prazosin as radioligand.; assay type: cell-based
T2 sequence (whole entry): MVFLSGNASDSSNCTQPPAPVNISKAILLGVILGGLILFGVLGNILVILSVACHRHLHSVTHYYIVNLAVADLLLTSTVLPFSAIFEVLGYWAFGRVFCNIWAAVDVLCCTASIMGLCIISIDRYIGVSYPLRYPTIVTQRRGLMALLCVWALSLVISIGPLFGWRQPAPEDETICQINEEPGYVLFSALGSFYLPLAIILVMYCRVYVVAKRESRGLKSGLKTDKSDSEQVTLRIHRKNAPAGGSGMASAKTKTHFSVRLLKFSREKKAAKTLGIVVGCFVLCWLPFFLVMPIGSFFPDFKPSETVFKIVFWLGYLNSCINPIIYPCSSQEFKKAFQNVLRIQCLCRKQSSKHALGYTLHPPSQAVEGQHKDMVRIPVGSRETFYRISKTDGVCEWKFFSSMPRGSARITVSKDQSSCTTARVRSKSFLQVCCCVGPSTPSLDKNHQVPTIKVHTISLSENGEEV
Method in brief: (§1)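 Membranes (30 μg protein) from CHO cells stably expressing each human α1 subtype, in 50 mM Tris-HCl pH 7.4. Incubated with 0.1–0.4 nM [3H]prazosin for 30 min at 25 °C, competitor 1 pM–10 μM. Nonspecific binding with 10 μM phentolamine. Ki by Cheng-Prusoff. 2–3 experiments in triplicate.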

[6] = biological target: T3, Alpha-1B adrenergic receptor (Homo sapiens) (UniProt P35368); test: The binding affinity was evaluated on cloned human alpha-1B adrenergic receptor expressed in chinese hamster ovary(CHO) cells by using [3H]prazosin as radioligand.; assay type: cell-based
T3 sequence (whole entry): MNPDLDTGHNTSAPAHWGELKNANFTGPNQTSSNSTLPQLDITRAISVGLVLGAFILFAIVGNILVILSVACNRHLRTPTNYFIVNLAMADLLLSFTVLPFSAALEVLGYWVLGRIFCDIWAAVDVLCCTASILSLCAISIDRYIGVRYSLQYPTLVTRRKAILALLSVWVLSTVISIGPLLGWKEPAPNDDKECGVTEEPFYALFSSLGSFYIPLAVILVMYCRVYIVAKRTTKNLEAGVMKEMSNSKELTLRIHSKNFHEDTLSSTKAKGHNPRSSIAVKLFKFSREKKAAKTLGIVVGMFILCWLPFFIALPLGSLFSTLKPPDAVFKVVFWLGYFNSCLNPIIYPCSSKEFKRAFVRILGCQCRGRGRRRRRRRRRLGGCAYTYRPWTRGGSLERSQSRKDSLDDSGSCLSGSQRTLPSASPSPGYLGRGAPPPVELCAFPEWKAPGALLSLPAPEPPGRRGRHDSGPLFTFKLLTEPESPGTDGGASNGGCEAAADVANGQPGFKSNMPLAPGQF
Method in brief: as §1

[7] = biological target: T4, Alpha-1D adrenergic receptor (Homo sapiens) (UniProt P25100); test: The binding affinity was evaluated on cloned human alpha-1D adrenergic receptor expressed in chinese hamster ovary(CHO) cells by using [3H]prazosin as radioligand.; assay type: cell-based
T4 sequence (whole entry): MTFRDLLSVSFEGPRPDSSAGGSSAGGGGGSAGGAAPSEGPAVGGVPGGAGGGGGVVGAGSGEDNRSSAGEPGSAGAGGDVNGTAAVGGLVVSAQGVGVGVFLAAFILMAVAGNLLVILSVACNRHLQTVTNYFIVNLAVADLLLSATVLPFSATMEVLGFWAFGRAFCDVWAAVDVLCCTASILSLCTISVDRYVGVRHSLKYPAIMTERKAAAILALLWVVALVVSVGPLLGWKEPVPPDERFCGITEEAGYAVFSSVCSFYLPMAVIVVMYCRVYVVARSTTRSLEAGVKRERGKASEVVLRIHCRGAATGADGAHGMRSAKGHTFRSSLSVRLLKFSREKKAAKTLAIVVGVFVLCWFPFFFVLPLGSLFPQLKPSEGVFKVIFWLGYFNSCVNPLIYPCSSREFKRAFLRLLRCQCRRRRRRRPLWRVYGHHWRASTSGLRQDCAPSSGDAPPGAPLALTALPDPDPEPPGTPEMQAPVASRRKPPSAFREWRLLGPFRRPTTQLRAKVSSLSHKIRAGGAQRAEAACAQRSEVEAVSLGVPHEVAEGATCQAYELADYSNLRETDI
Method in brief: as §1

[8] = biological target: 5-hydroxytryptamine receptor 2A (Rattus norvegicus) (UniProt P14842); test: The binding affinity was evaluated on 5-hydroxytryptamine 2A receptor expressed in rat cortex by using [3H]ketanserin as radioligand.
Chain of 5-hydroxytryptamine receptor 2A (Rattus norvegicus) (P14842 whole entry): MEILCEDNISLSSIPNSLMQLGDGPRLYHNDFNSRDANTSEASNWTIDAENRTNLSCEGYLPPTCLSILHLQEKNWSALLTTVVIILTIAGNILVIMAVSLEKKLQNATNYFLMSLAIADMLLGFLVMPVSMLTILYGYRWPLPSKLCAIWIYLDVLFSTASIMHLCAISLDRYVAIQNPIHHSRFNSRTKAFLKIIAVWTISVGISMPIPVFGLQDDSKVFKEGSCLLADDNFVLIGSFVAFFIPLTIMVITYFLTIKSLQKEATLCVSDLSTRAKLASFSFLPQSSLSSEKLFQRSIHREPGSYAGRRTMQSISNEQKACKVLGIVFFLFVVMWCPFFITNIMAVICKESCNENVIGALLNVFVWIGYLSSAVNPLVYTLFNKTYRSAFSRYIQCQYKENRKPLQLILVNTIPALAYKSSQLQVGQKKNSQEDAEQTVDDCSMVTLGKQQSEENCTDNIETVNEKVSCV
Method in brief: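 Rat cerebral cortex membranes in Tris-HCl pH 7.4 with 10 μM pargyline and 0.1% ascorbic acid. Incubated 20 min at 37 °C with 0.7–1.3 nM [3H]ketanserin. Nonspecific binding with 2 μM ketanserin. Filtration and scintillation counting. Ki by Cheng-Prusoff. 2–3 experiments in triplicate.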

[9] = biological target: Adrenergic receptor alpha-2 (Rattus norvegicus) (UniProt P22086+P19328+P22909); test: The binding affinity was evaluated on alpha-2 adrenergic receptor expressed in rat cortex by using [3H]rauwolscine as radioligand.
Method in brief: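 Male Sprague-Dawley rat cerebral cortex membranes, washed in Tris-HCl pH 7.4 and held in buffer with 10 μM pargiline and 0.1% ascorbic acid. Incubated 30 min at 25 °C with 0.5-1.5 nM [3H]rauwolscine; nonspecific binding with 10 μM phentolamine. Filtration, scintillation counting. Ki from Cheng-Prusoff; 2-3 experiments in triplicate.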

[10] = biological target: T5, Alpha-1A adrenergic receptor (Rattus norvegicus) (UniProt P43140); test: Antagonist affinity was expressed as apparent pKb at Alpha-1A adrenergic receptor on isolated rat prostatic vas deferens (alpha1A).; assay type: functional, tissue-based
T5 sequence (whole entry): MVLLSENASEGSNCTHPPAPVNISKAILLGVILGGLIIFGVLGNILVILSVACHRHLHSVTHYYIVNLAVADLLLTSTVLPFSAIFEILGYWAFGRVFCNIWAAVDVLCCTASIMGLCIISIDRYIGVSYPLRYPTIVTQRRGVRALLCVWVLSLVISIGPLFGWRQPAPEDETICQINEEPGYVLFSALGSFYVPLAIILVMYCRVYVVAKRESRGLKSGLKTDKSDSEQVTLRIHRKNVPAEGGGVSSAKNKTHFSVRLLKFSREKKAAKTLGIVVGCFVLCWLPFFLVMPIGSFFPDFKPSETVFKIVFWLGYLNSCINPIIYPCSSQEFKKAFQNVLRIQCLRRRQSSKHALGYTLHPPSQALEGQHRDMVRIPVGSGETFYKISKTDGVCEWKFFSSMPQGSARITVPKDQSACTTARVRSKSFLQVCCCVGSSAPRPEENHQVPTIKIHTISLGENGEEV
Method in brief: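 Rat prostatic vas deferens in Tyrode with 0.1 μM cocaine. Equilibrated 60 min, primed twice with 10 μM noradrenaline, then a control cumulative (–)-noradrenaline curve recorded isometrically. Antagonist equilibrated 30 min before a repeat curve. Apparent pKb = log(DR−1) − log[B], with DR as the ratio of agonist EC50 with/without antagonist. 2–3 antagonist concentrations, each tested four times.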

[11] = biological target: T6, Alpha-1D adrenergic receptor (Rattus norvegicus) (UniProt P23944); test: Antagonist affinity was expressed as apparent pKb at Alpha-1D adrenergic receptor on isolated rat thoracic aorta (Alpha-1D); assay type: functional, tissue-based
T6 sequence (whole entry): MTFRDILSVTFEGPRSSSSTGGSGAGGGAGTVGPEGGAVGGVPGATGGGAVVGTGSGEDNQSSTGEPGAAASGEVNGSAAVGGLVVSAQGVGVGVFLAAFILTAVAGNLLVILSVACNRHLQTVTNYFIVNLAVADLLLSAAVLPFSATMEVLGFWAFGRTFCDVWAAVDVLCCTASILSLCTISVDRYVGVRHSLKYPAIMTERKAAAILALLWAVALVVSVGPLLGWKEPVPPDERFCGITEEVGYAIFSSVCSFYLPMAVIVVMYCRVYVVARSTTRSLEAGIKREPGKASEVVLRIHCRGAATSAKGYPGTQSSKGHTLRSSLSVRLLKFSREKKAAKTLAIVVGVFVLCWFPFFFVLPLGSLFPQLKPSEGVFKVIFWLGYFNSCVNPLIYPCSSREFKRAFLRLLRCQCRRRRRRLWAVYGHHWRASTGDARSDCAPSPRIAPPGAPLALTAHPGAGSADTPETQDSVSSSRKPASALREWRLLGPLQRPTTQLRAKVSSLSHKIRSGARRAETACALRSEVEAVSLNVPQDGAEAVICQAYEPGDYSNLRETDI
Method in brief: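 Helicoidal strips of rat thoracic aorta at 1 g tension, with 0.1 μM cocaine and 1 μM propranolol. After ≥1 h equilibration, cumulative (–)-noradrenaline curves at 30-min intervals; the third served as control. Antagonist equilibrated 30 min before the fourth curve. Apparent pKb from log(DR−1) − log[B], 2–3 antagonist concentrations, each tested four times.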

[12] = biological target: T3, Alpha-1B adrenergic receptor (Homo sapiens); test: The binding affinity was evaluated on cloned human Alpha-1B adrenergic receptor expressed in chinese hamster ovary(CHO) cells by using [3H]prazosin as radioligand.; assay type: cell-based
Method in brief: as §1

[13] = biological target: T1, 5-hydroxytryptamine receptor 1A (Homo sapiens); test: Maximum […] was evaluated as ([35S]GTP binding on cloned human 5-hydroxytryptamine 1A receptor; assay type: functional
Method in brief: (§2)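 HeLa membranes stably expressing human 5-HT1A, in 20 mM HEPES, 3 mM MgSO4, 120 mM NaCl (pH 7.4). Preincubated 20 min at 30 °C with 30 μM GDP and drug (100 μM–0.1 nM), then [35S]GTPγS (150–250 pM) added for a further 30 min at 30 °C. Nonspecific binding with 10 μM GTPγS. Filtration and scintillation counting. Stimulation is % above basal, with maximal 5-HT response = 100%. Emax and pD2 from curve fitting. Triplicate, 2–3 sessions.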

[14] = biological target: T4, Alpha-1D adrenergic receptor (Homo sapiens); test: The binding affinity was evaluated on cloned human Alpha-1D adrenergic receptor expressed in chinese hamster ovary(CHO) cells by using [3H]-prazosin as radioligand.; assay type: cell-based
Method in brief: as §1

[15] = biological target: T2, Alpha-1A adrenergic receptor (Homo sapiens); test: The binding affinity was evaluated on cloned human Alpha-1A adrenergic receptor expressed in chinese hamster ovary(CHO) cells by using [3H]prazosin as radioligand.; assay type: cell-based
Method in brief: as §1

[16] = biological target: T1, 5-hydroxytryptamine receptor 1A (Homo sapiens); test: Agonist efficacy was evaluated as [35S]GTP binding on cloned human 5-hydroxytryptamine 1A receptor; assay type: functional
Method in brief: as §2

## NCCc1c[nH]c2ccc(O)cc12
[1]
  pD2: 7.3

## NCCc1c[nH]c2ccc(C(N)=O)cc12
[2]
  pD2: 8.45

## COc1cccc(OC)c1OCCNCC1C(=O)c2ccccc2CC1c1ccccc1 (stereo not given)
[3]
  pKi: < 6
[4]
  pKi: 6.83
[5]
  pKi: 8.06
[6]
  pKi: 6.11
[7]
  pKi: 6.88
[8]
  pKi: 6.63
[9]
  pKi: 6.45

## COc1cccc(OC)c1OCCNC[C@H]1Oc2ccccc2O[C@@H]1c1ccccc1
[10]
  pKb: 8.18
[11]
  pKb: 7.51

## COc1cccc(OC)c1OCCNCC1COc2ccccc2O1 (stereo not given)
[3]
  pKi: 6.91
[4]
  pKi: 8.68
[5]
  pKi: 9.37
[8]
  pKi: 6
[9]
  pKi: 7.83

## COc1cccc(OC)c1OCCNCC1Oc2ccccc2CC1c1ccccc1 (stereo in doubt; 6)
[4]
  pKi: 6.76
[5]
  pKi: 6.78
[6]
  pKi: 6.51
[7]
  pKi: 6.86

## COc1cccc(OC)c1OCCNCC1C(=O)c2ccccc2SC1c1ccccc1 (stereo not given)
[4]
  pKi: 7.36
[12]
  pKi: < 6
[5]
  pKi: 7.42
[7]
  pKi: 6.37

## COc1cccc(OC)c1OCCNCC1=Cc2ccccc2OC1c1ccccc1 (stereo not given)
[4]
  pKi: 8.08
[12]
  pKi: 6.84
[13]
  Max: 40%
[14]
  pKi: 6.95
[15]
  pKi: 7.14
[16]
  pD2: 6.44
